CRFBP-R2 block: blocks CRF-induced signaling of the CRF-BP/CRF-R2 complex. AID 588475. 0.59% of 350,000 active. inhibition, % at 11.8 µM. HEK293 CRF-R2/CRF-BP, CRF-induced calcium fluorescence;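 active = inhibition of the ligand-induced calcium signal above about 50% at the single tested concentration, limit read from the data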
TMEM16A act: activators or potentiators of mouse TMEM16A chloride channel; Q8BHY3; 0.3% of 340,000 active; AID 623877; B-score at 10 µM; HEK293 TMEM16A/YFP-H148Q/I152L, iodide quench fluorescence; stronger effect = lower value;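 active = fluorescence-ratio B-score plate-corrected deviation score at least 3 library SD below zero, with starting fluorescence score within 5 deviations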;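 also: channel opened by trigger with iodide after compound preincubation; score built on the fluorescence ratio of max minus min over baseline; more negative score means more quench and so TMEM16A activation or potentiation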
TAAR1 agonist: human TAAR1 agonism; Q96RJ0; CHO RD-HGA16 TAAR1, Fluo-8 calcium fluorescence; vehicle wells 0%, saturating PEA agonist 100%; activation, % at 3 µM; 0.99% of 360,000 active;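 active = activation above the mean activation of all test compounds in the run plus 3 SD, cut at about 38% in these data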
Target sequence (Q96RJ0 whole entry, looked up): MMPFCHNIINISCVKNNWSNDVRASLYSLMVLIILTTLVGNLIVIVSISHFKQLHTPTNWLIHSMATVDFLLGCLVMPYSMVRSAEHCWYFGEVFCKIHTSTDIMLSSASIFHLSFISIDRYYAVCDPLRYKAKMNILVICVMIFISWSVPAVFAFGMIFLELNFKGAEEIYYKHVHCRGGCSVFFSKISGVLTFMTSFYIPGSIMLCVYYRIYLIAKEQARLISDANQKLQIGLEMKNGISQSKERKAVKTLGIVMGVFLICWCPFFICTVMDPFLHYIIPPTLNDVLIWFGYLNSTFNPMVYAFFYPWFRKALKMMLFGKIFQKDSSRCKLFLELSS
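Benchmarks: low control DMSO, high control PEA (EC100); System: CHO RD-HGA16 cells carrying human TAAR1 plus Gα16; Detection: Fluo-8 fluorescence, 5 s baseline then 140 s kinetic read; Schedule: 17-24 h plating, Fluo-8 75 min 37 °C, 30 min RT; Read-out basis: % activation from peak over basal fluorescence ratio, DMSO-to-PEA scaled.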
TMEM16A inh: mouse TMEM16A channel inhibition, primary screen; Q8BHY3; HEK293 TMEM16A/YFP iodide influx fluorescence, ionomycin; normalized B-score (activity score, 25-100; higher = stronger inhibition) at 10 µM; 1.2% of 310,000 active;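 active = ratio plate-corrected score three or more library SD toward inhibition, starting fluorescence score within five deviations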;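 also: score derived from kinetic fluorescence span divided by baseline fluorescence per well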
CRFBP-R2 agonist: CRF-BP/CRF-R2 complex agonism; activation, % at 13.2 µM; 0.46% of 350,000 active; HEK293 CRF-R2/CRF-BP, calcium dye fluorescence (FLIPR); percent of saturating CRF peptide response;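 active = activation of at least 50%, plus an integration ratio under a set limit after plate pattern correction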
TAAR1 antagonist: human TAAR1 antagonism. inhibition, % at 3 µM. 1.5% of 360,000 active. CHO RD-HGA16 TAAR1, Fluo-8 calcium fluorescence, antagonist;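 active = inhibition above a per-plate cutoff, the mean inhibition of test compounds on that plate plus 3 SD, cut at about 49% in these data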
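Test system: CHO RD-HGA16 cells bearing hTAAR1 | Reagent: β-PEA, EC80 | Compound dosing: 3 µM, single point | Schedule: Dye loading 75 min at 37 °C, then 30 min room temperature | Signal: Calcium fluorescence with Fluo-8 | Evaluation: Percent inhibition of PEA-evoked calcium signal, max/basal emission ratio | Control set: DMSO-only wells and EC80 β-PEA-stimulated wells | Repeats: Singlicate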
Numbers stand for hits. Hits are enriched below; roughly 3.9% of the tested compounds scored in any of these assays.

`O=C1N(c2ccccc2)C2CS(=O)(=O)CC2N1c1ccc(Cl)c(Cl)c1` (stereo not given) gave CRFBP-R2 block inactive, TMEM16A act inactive, TAAR1 agonist inactive, TMEM16A inh inactive, CRFBP-R2 agonist inactive and TAAR1 antagonist inactive.
NCC(c1ccc(Cl)cc1Cl)c1c[nH]c2ccccc12 (stereo not given) was read as CRFBP-R2 block inactive, TMEM16A act inactive, TAAR1 agonist 45, TMEM16A inh inactive, CRFBP-R2 agonist inactive and TAAR1 antagonist inactive.
O=C(CCS(=O)(=O)c1ccccc1)Nc1cccc(-c2nc3ccccc3s2)c1 was read as CRFBP-R2 block inactive, TMEM16A act inactive, TAAR1 agonist inactive, TMEM16A inh inactive, CRFBP-R2 agonist inactive and TAAR1 antagonist 60.1.
For Cc1ccc(S(=O)(=O)NN=Cc2c(O)ccc3ccccc23)cc1 the results were CRFBP-R2 block 56, TAAR1 agonist inactive, CRFBP-R2 agonist inactive and TAAR1 antagonist inactive.
`O=[N+]([O-])c1ccc(/C=C/C2=NN(c3ccccc3)C(c3ccco3)C2)o1` (stereo not given) gave CRFBP-R2 block inactive, TMEM16A act inactive, TAAR1 agonist inactive, CRFBP-R2 agonist 66 and TAAR1 antagonist inactive.
Screening Cc1cc(C)n(-c2ccc(NC(=O)C3CCN(Cc4ccccn4)CC3)cc2)n1 returned CRFBP-R2 block inactive, TMEM16A act inactive, TAAR1 agonist inactive, TMEM16A inh inactive, CRFBP-R2 agonist inactive and TAAR1 antagonist inactive.
For Cc1cccc2c3c([nH]c12)CCNC3 the results were CRFBP-R2 block inactive, TMEM16A act inactive, TAAR1 agonist 40, TMEM16A inh inactive, CRFBP-R2 agonist inactive and TAAR1 antagonist inactive.
For CC(=O)Nc1nc(SCC(=O)Nc2nnc(C)s2)[nH]c(=O)c1NC(=O)c1cccs1 the results were CRFBP-R2 block inactive, TMEM16A act inactive, TAAR1 agonist inactive, TMEM16A inh inactive, CRFBP-R2 agonist inactive and TAAR1 antagonist inactive.
Screening CN(C)c1ccc(NC(=O)c2sc(SCC(=O)Nc3nccs3)nc2N)cc1 returned CRFBP-R2 block inactive, TMEM16A act inactive, TAAR1 agonist inactive, TMEM16A inh inactive, CRFBP-R2 agonist inactive and TAAR1 antagonist 67.
Cc1ccccc1C(=O)N1CCN(c2ccc(NC(=O)CSc3ccc(Cl)cc3)cc2)CC1 was read as CRFBP-R2 block inactive, TMEM16A act inactive, TAAR1 agonist inactive, TMEM16A inh inactive, CRFBP-R2 agonist inactive and TAAR1 antagonist 53.
Screening CN(CC(=O)Nc1ccc(F)cc1)C(=O)C1CCN(C(=O)Nc2ccccc2)CC1 returned CRFBP-R2 block inactive, TMEM16A act inactive, TAAR1 agonist inactive, CRFBP-R2 agonist inactive and TAAR1 antagonist inactive.
`O=C(Nc1ccc(C(=O)NCCCN2CCCCC2)cc1)C1=CSCCO1` gave CRFBP-R2 block inactive, TMEM16A act inactive, TAAR1 agonist inactive, TMEM16A inh inactive, CRFBP-R2 agonist inactive and TAAR1 antagonist inactive.
Screening CN1C(=O)/C(=C/c2cn(CC(=O)NCc3ccco3)c3ccccc23)NC1=S returned TAAR1 agonist inactive, TMEM16A inh inactive and TAAR1 antagonist inactive.
Brc1ccc(OCc2ccccc2)c(CNCc2ccncc2)c1 was read as CRFBP-R2 block inactive, TMEM16A act inactive, TAAR1 agonist inactive, TMEM16A inh inactive, CRFBP-R2 agonist inactive and TAAR1 antagonist 70.1.
C=CCOc1c(CNc2cccc(C(=O)O)c2)cccc1OCC was read as CRFBP-R2 block 64.0, TMEM16A act inactive, TAAR1 agonist inactive, TMEM16A inh inactive, CRFBP-R2 agonist inactive and TAAR1 antagonist inactive.
Screening CCCN1C=CC(=C/C=C(\C#N)C(=O)OCC)C=C1 returned TMEM16A inh inactive.
CC(=O)N1CCN(S(=O)(=O)c2cccc(C(=O)OCc3ccc(C(C)(C)C)cc3)c2)CC1 was read as CRFBP-R2 block inactive, TMEM16A act inactive, TAAR1 agonist inactive, CRFBP-R2 agonist inactive and TAAR1 antagonist inactive.
For CCn1c(C)c(C(C)=O)c(N2CCN(c3ccccc3)CC2)nc1=S the results were CRFBP-R2 block inactive, TMEM16A act inactive, TAAR1 agonist inactive, TMEM16A inh inactive, CRFBP-R2 agonist 60 and TAAR1 antagonist inactive.
`COC(=O)c1ccc(C(=O)OC)c(NC(=S)N2CCCC(CO)C2)c1` (stereo not given) gave CRFBP-R2 block inactive, TMEM16A act inactive, TAAR1 agonist inactive, TMEM16A inh inactive, CRFBP-R2 agonist inactive and TAAR1 antagonist inactive.
For O=C(NNc1c2ccccc2nc2ccccc12)c1ccccc1O the results were CRFBP-R2 block inactive, TMEM16A act inactive, TAAR1 agonist inactive, TMEM16A inh inactive, CRFBP-R2 agonist inactive and TAAR1 antagonist 54.
`C=C(C)CNC(=O)c1ccc2nc(Cc3ccc(OC)cc3)oc2c1` gave CRFBP-R2 block inactive, TMEM16A act inactive, TAAR1 agonist inactive, TMEM16A inh inactive, CRFBP-R2 agonist inactive and TAAR1 antagonist inactive.
For COc1ccc(S(=O)(=O)Nc2ccc3c(c2)n(C)c(=O)n3C)cc1F the results were CRFBP-R2 block inactive, TMEM16A act inactive, TAAR1 agonist inactive, TMEM16A inh inactive, CRFBP-R2 agonist inactive and TAAR1 antagonist inactive.
For O=C1c2cc(Cl)ccc2OC2(CCNCC2)C12CC(c1ccc(Cl)cc1)=NO2 (stereo not given) the results were CRFBP-R2 block inactive, TMEM16A act inactive, TMEM16A inh inactive and CRFBP-R2 agonist inactive.
CS(=O)(=O)N(CC(=O)N/N=C/c1cccc2c1OCCO2)c1ccccc1Br was read as CRFBP-R2 block inactive, TMEM16A act inactive, TAAR1 agonist inactive, TMEM16A inh inactive, CRFBP-R2 agonist inactive and TAAR1 antagonist inactive.
COc1ccccc1CNC(=O)c1cccc(S(=O)(=O)N2CCN(C)CC2)c1 was read as CRFBP-R2 block inactive, TMEM16A act inactive, TAAR1 agonist inactive, TMEM16A inh inactive, CRFBP-R2 agonist inactive and TAAR1 antagonist inactive.
`O=C(NC(=S)NNC(=O)c1ccccc1O)c1ccc([N+](=O)[O-])cc1` gave CRFBP-R2 block inactive, TMEM16A act inactive, TAAR1 agonist 44, TMEM16A inh inactive, CRFBP-R2 agonist 50 and TAAR1 antagonist inactive.
Screening Cc1nc2sccn2c(=O)c1S(=O)(=O)Nc1cccc(Cl)c1C returned CRFBP-R2 block inactive, TMEM16A act inactive, TAAR1 agonist inactive, TMEM16A inh inactive, CRFBP-R2 agonist 57.3 and TAAR1 antagonist inactive.
`COc1cc(/C=N/NC(=O)c2ccccn2)ccc1OC(=O)c1ccc(Br)cc1` gave CRFBP-R2 block inactive, TMEM16A act inactive, TAAR1 agonist inactive, TMEM16A inh inactive, CRFBP-R2 agonist inactive and TAAR1 antagonist inactive.
c1ccc(COc2ccc(Nc3ncnc4nc[nH]c34)cc2)cc1 was read as CRFBP-R2 block inactive, TMEM16A act inactive, TAAR1 agonist inactive, TMEM16A inh inactive, CRFBP-R2 agonist inactive and TAAR1 antagonist 56.
